# Bioassay records as filed in PubChem.
# Rows were chosen to be rich in hits. Some 2.2% of all compounds tested hit in one or more screens of this group.
# PvdQ inh: blocks Pseudomonas aeruginosa PvdQ acylase activity; purified PvdQ acylase, fluorescence plate reader; inhibition, % at 10 µM; hit rate 0.063% among 340,000; AID 488965; in the data active means inhibition above about 30%, passing the limit was not always enough;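 further: 0% = vehicle neutral wells and 100% = reference inhibitor wells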
# PDI inh: PDI (human) enzyme inhibition; P07237; PDI insulin aggregation turbidity, A650, 90 min; hit rate 0.052% among 350,000; inhibition, % at 10 µM; AID 588391;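 active means mean inhibition across replicates of 30% or more, whatever share of single replicates reach that level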
# ERp5 block: ERp5 (human) disulfide isomerase inhibition. ERp5 insulin aggregation, absorbance 650 nm, 90 min. inhibition, % at 9.99 µM. hit rate 0.05% among 350,000. AID 651711;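 active means mean replicate inhibition above about 25%, with every replicate also reaching it, limit read from the data, passing the limit was not always enough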
# Target sequence (Q15084 whole entry, looked up): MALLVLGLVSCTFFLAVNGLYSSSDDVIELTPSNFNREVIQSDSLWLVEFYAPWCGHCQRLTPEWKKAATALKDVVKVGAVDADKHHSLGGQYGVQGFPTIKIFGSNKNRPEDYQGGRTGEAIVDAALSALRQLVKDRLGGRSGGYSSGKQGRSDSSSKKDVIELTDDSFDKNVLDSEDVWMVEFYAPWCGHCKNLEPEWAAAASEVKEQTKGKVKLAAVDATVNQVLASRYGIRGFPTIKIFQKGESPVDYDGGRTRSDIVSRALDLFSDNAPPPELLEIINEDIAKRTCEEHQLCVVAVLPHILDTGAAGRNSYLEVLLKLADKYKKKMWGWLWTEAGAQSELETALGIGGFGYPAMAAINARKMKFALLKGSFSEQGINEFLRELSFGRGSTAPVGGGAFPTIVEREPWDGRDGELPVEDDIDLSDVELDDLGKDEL
# HIV Env fusion: HIV envelope-mediated fusion inhibition | inhibition, % at 12.3 µM | hit rate 1.1% among 360,000 | HeLa-JRFL Env/CEM21 cell fusion, luciferase;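 active means mean replicate inhibition score of at least 50 and every replicate individually at or above 50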;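 further: 0% = plate neutral controls and 100% = maraviroc near 300 nM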
# rRNA inh HTS: inhibits bacterial ribosomal RNA function over humanized ribosomes | E. coli WT GFP vs humanized-ribosome RFP mutants, fluorescence, 24 h; active compounds read low; DMSO median 0, no signal -100 | hit rate 1.6% among 350,000 | AID 720706 | GFP signal change (wild-type ribosome), % (concentration not given with the values);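 active means significant combined selectivity score with lowered wild-type GFP, culture density cut under 30%, mutant RFP and density less affected; inactive means any of these conditions unmet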
# FN deposition inh: fibronectin deposition inhibition | hit rate 0.086% among 350,000 | AH1F fibroblasts, Alexa488-fibronectin deposition fluorescence, overnight | inhibition, % at 12.6 µM;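 active means mean inhibition across replicates of 30% or more, regardless of how many single replicates reach that level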;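 further: positive control wells lacked labelled fibronectin entirely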
#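 Assay system: AH1F fibroblasts assembling fluorescent fibronectin matrix; Amount: 10000 AH1F cells per well; Buffer or medium: DMEM, 2% serum; Probe or stimulus: Alexa488-fibronectin, 24 nM final in well; Doses: single compound dose, delivered by pin transfer; Incubation: 1 h adhesion, overnight exposure; Measured by: fluorescence 485/525 nm; Read-out: fibronectin deposition inhibition.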
# Numbers without * were called inactive; . = no result shown; [ ] = dose if it differs, or a comment.
SMILES,PvdQ inh,PDI inh,ERp5 block,HIV Env fusion,rRNA inh HTS,FN deposition inh
COCC(=O)N1C[C@H](C)[C@@H](OC)CN(C)C(=O)c2cc(NS(C)(=O)=O)ccc2OC[C@H]1C,.,.,.,.,4,8
O=C(CCCN1C(=O)S/C(=C\c2ccccc2)C1=O)NNC(=O)c1ccccc1O,-4,7,8,71*,3,10
COc1cccc(NC(=O)c2nn(C)c(C(=O)Nc3cccc(OC)c3)c2[N+](=O)[O-])c1,-3,-1,-3,-5,-40*,1
C[C@@H]1CN([C@H](C)CO)C(=O)c2cc(C#CC3CC3)cnc2O[C@@H]1CN(C)Cc1ccccc1C(=O)O,.,.,11,-2[16.7 µM],-1,.
COc1ccc(NC(=O)Nc2ccc3c(c2)C(=O)N([C@@H](C)CO)C[C@H](C)[C@H](CN(C)S(=O)(=O)c2ccc(C)cc2)OCCCC[C@@H](C)O3)cc1,.,.,-4,17[16.7 µM],1,.
Clc1ccc(CN(Cc2ccccc2)C(c2cccs2)c2nnnn2C2CCCC2)cc1 (stereo unspecified),-5,0,.,94*,.,14
Cc1nn(-c2ccccc2)c(C)c1CN(C)C(=O)c1ccc(S(=O)(=O)NCc2ccco2)cc1,-4,-1,6,-2,-33*,-4
O=C(Nc1ccc2c(c1)CCC2)c1cccc(OC(F)F)c1,.,0,3,-151,-24*,10
O=c1c2c(nc3n1CCCCC3)-c1ccccc1CC21CCCC1,5,16,3,.,-36*,.
CCc1cccc2c1Sc1ccccc1CC2N1CCNCC1 (stereo unspecified),5,-18,.,24,-52*,3
CC[C@@]1(C(=O)OC)N[C@H](CN(C)C(C)=O)[C@@H]2C(=O)N(Cc3ccccc3)C(=O)[C@@H]21,-12,-1,-1,18,14,-6
Cc1ccc(CSc2ncnc3onc(C)c23)cc1,-12,8,6,-13,7,-18
O=C(CSc1nnc2n1CCCCC2)NCc1ccccc1,.,4,1,58*,7,-1
O=S(=O)(N[C@H]1CC[C@H](CCn2cc(C3(O)CCCC3)nn2)O[C@H]1CO)c1ccc(F)cc1,.,.,-1,1[16.7 µM],-2,.
Cc1noc(C)c1S(=O)(=O)Nc1cccc2c1O[C@H](CN(C)Cc1ccc(C(=O)Nc3ccccc3N)cc1)[C@H](C)CN([C@H](C)CO)C2=O,.,.,-9,.,1,-5
COc1ccc(OC(=O)N(C)C[C@@H]2OCc3ccccc3-c3ccccc3C(=O)N([C@H](C)CO)C[C@@H]2C)cc1,.,.,-4,-72[16.7 µM],-1,-2
O=CC1=C(c2ccccc2)Oc2ccccc2O1,82*,-2,1,-7,6,13
CNC(=O)c1ccc(-c2cc3onc(-c4ccccc4)c3c(=O)n2C)cc1,-6,-1,0,4,-28*,2
Cc1noc(C)c1S(=O)(=O)Nc1ccccc1Cl,3,-2,0,-3,9,-10
COc1ccccc1N1CCN(S(=O)(=O)c2ccccc2F)CC1,-14,6,-1,.,-22*,.
O=S(=O)(/N=C(/c1ccc(F)cc1)N1CCCCC1)c1ccc(Cl)cc1,-4,-4,-4,-4,-22*,8
COc1ccc(C(C(=O)NC2CCCC2)n2c(CSCCOc3ccccc3)nc3ccccc32)cc1 (stereo unspecified),.,.,2,78*,5,1
O=C(C[C@H]1C[C@H]2c3cc(NS(=O)(=O)c4ccc(F)cc4)ccc3O[C@H]2[C@H](CO)O1)NCc1ccccn1,.,.,.,.,2,.
Cc1noc(C)c1CSCC(=O)Nc1nc2ccccc2s1,-15,-2,1,9,-23*,-8
CCN(C[C@H]1N[C@@](CC)(C(=O)OC)[C@H]2C(=O)N(Cc3ccccc3)C(=O)[C@@H]12)C(=O)Nc1ccc(C(F)(F)F)cc1,4,5,1,50,-33,0
SMILES,PvdQ inh,PDI inh,ERp5 block,HIV Env fusion,rRNA inh HTS,FN deposition inh
COc1ccc(NC(=O)N(C)C[C@H]2OCCCC[C@H](C)Oc3ccc(NS(=O)(=O)c4ccc(Cl)cc4)cc3C(=O)N([C@@H](C)CO)C[C@@H]2C)cc1,.,.,-1,4[16.7 µM],1,3
Nn1cnnc1SCC(=O)Nc1ccc(C2CCCCC2)cc1,-9,-10,.,.,.,.
CCOc1ccccc1N(CC(=O)Nc1ccc(OC)cc1OC)S(=O)(=O)c1ccccc1,-17,-5,4,6,0,11
Cc1sc2ncnc(N3CCC(C(=O)Nc4cc(S(C)(=O)=O)ccc4Cl)CC3)c2c1C,-18,0,-4,92*,-3,1
CCN(C[C@H]1N[C@@](CC)(C(=O)OC)[C@H]2C(=O)N(Cc3ccccc3)C(=O)[C@@H]12)C(=O)c1ccc(F)cc1,-19,8,6,56*,-7,23
CCCCC#Cc1ccc(C(=O)NNC(=O)Nc2cc(Cl)cc(Cl)c2)o1,-2,1,0,8,-40*,7
C[C@@H]1CN([C@H](C)CO)C(=O)c2cc(NS(=O)(=O)c3ccc(F)cc3)ccc2O[C@@H]1CN(C)Cc1ccc(C(F)(F)F)cc1,.,.,-9,-10[16.7 µM],-5,.
CCC(=O)N1CCCCN2[C@H](C1)[C@@H](c1ccc(C#Cc3ccccc3F)cc1)[C@@H]2CO,.,.,-1,.,-58,.
CCN(CC)CCN(C(=O)C1CCCCC1)c1nc2cc3c(cc2s1)OCO3,0,3,-5,2,-18*,3
CCCOc1ccc(C(=O)Nc2ccc(S(=O)(=O)Nc3onc(C)c3C)cc2)cc1,8,-4,-2,9,-30,-18
COc1ccc(NC(=O)Nc2ccc3c(c2)C(=O)N([C@@H](C)CO)C[C@H](C)[C@H](CN(C)Cc2ccc4c(c2)OCO4)OCCCC[C@H](C)O3)cc1,.,.,-2,83*[16.7 µM],2,.
CC(C)NC(=O)Nc1ccc2c(c1)C(=O)N([C@H](C)CO)C[C@@H](C)[C@H](CN(C)C(=O)Nc1ccc(C(F)(F)F)cc1)OCCCC[C@@H](C)O2,.,.,-6,-12[16.7 µM],-1,.
CCCCc1c(-c2ccccc2F)ncn1CCc1ccccc1OC,.,.,-7,65*,-63,-1
C[C@H]1CN([C@@H](C)CO)S(=O)(=O)c2ccc(C3=CCCCC3)cc2O[C@H]1CN(C)C(=O)c1ccccc1,.,.,5,43[16.7 µM],-14,-7
CCOC(=O)c1c(C)[nH]c(C)c1C(=O)COC(=O)C1CCCN1S(=O)(=O)c1ccccc1F (stereo unspecified),-2,2,19,.,.,.
CCC(=O)N1CC2(C1)[C@@H](c1ccccc1)[C@@H](CO)N2C(=O)c1cccnc1,.,.,0,.,4,.
